Experimental data taken from ChEMBL document CHEMBL1157220, “Isoflavonoids and other compounds from Psorothamnus arborescens with antiprotozoal activities” (J Nat Prod, 2006).

What was measured:
[1] = test system: Trypanosoma brucei brucei; test: Antitrypanosomal activity against Trypanosoma brucei brucei MITat 1.2 variant 221 after 72 hrs; type: functional, organism-based
Summary of the method: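 Bloodstream-form parasites grown axenically in HMI-9, seeded late log phase at 10⁵ cells/mL, exposed with or without compound 72 h at 37 °C, humidified 5% CO₂. p-Nitrophenyl phosphate (20 mg/mL solution in 1 M NaOAc pH 5.5, 1% Triton X-100) added, further 6-8 h at 37 °C; acid phosphatase read at 405 nm. IC50 versus untreated control from four-parameter dose-response fit.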

Vero = test: Cytotoxicity against african green monkey Vero cells; type: cell-based; conditions: Chlorocebus sabaeus
Leishmania donovani = test: Antileishmanial activity against Leishmania donovani MHOM/SD/62/IS-CL2D axenic amastigotes after 3 days; type: functional, organism-based; conditions: 72 h
Summary of the method: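 Amastigote-like L. donovani parasites were grown axenically in vitro and exposed to compounds for three days. Viability was read with a tetrazolium dye-based reagent, following a previously described protocol.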

PC-3 = test: Cytotoxicity against human PC3 cells; type: cell-based
[2] = Selectivity of IC50 for Trypanosoma brucei brucei MITat 1.2 variant 221 to IC50 for african green monkey Vero cells

Structure (SMILES)	IC50 [1] [µM]	IC50 (Vero) [µM]	IC50 (Leishmania donovani) [µM]	IC50 (PC-3) [µM]	Selectivity ratio [2]
COc1ccc(-c2coc3cc(OC)ccc3c2=O)cc1	> 100	–	–	–	–
O=c1c(-c2ccc(O)c(O)c2)coc2cc(O)ccc12	7.1	135	–	–	–
CC1(C)CCc2c(-c3coc4cc(O)cc(O)c4c3=O)ccc(O)c2O1	57.9	–	38.4	107	–
CC1(C)CCc2cc(-c3coc4cc(O)cc(O)c4c3=O)cc(O)c2O1	77	–	68.3	79.3	–
CC(C)=CCc1c(-c2coc3cc(O)cc(O)c3c2=O)ccc(O)c1O	12.1	37.5	13	12.7	–
COc1ccc2c(C=O)c(-c3cc4c(cc3O)OCO4)oc2c1	> 250	> 250	> 250	> 250	–
C=CC(C)(C)c1cc(OC)c(OC)cc1-c1coc2cc(OC)cc(OC)c2c1=O	41.7	–	86	134	–
COc1cc(OC)c2c(=O)c(-c3cc(CC=C(C)C)c(OC)c(OC)c3)coc2c1	7.8	44.3	41.4	30.9	–
Oc1ccc2c(c1)OCC1c3cc4c(cc3OC21)OCO4 (racemic)	130	> 250	> 250	> 250	–
Oc1ccc2c(c1O)OCC1c3cc4c(cc3OC21)OCO4 (racemic)	3.7	3.3	37.3	28	–
O=c1c(-c2ccccc2)coc2cc(O)ccc12 [7-HYDROXY ISOFLAVONE]	94.2	–	113	–	–
COc1cc2cc(c1Cl)N(C)C(=O)C[C@H](OC(=O)C(C)C)[C@]1(C)O[C@@H]1[C@H](C)[C@@H]1C[C@@](O)(NC(=O)O1)[C@H](OC)/C=C/C=C(\C)C2 [ANSAMITOCIN P3]	–	0.0012	–	–	–
O=c1cc(-c2ccc(O)cc2)oc2cc(O)cc(O)c12 [APIGENIN]	11.9	–	–	–	–
COc1ccc(-c2coc3cc(O)cc(O)c3c2=O)cc1 [BIOCHANIN]	12.3	–	89.9	–	–
COc1ccc(-c2coc3cc(O)ccc3c2=O)cc1O [CALYCOSIN]	12.7	159	100	130	15
O=c1c(-c2ccc(O)cc2)coc2cc(O)ccc12 [DAIDZEIN]	23.7	–	–	–	–
COc1ccc(-c2coc3cc(O)ccc3c2=O)cc1 [FORMONONETIN]	90.2	–	–	–	–
C=CC(C)(C)c1cc(OC(C)=O)c(OC(C)=O)cc1-c1coc2cc(OC(C)=O)cc(OC(C)=O)c2c1=O [FREMONTIN TETRAACETATE]	67.8	–	42.7	66.2	–
O=c1c(-c2ccc(O)cc2)coc2cc(O)cc(O)c12 [GENISTEIN]	4.2	32.9	73	–	–
CC(C)=CCc1cc(-c2coc3cc(O)cc(O)c3c2=O)cc(O)c1O [GLYCYRRHISOFLAVONE]	33	52.8	46.3	62.1	–
O=C(/C=C/c1ccc(O)cc1)c1ccc(O)cc1O [ISOLIQUIRITIGENIN]	32.8	65.6	20.7	46.4	–
CC1(C)CC[C@]2(C(=O)O)CC[C@]3(C)C(=CC[C@@H]4[C@@]5(C)CC[C@H](O)C(C)(C)[C@@H]5CC[C@]43C)[C@@H]2C1 [OLEANOLIC_ACID]	43.1	> 250	> 250	211	–
N=C(N)c1ccc(OCCCCCOc2ccc(C(=N)N)cc2)cc1 [PENTAMIDINE]	–	–	1.5	–	–
COc1cc([C@@H]2c3cc4c(cc3[C@H](O)[C@H]3COC(=O)[C@H]23)OCO4)cc(OC)c1OC [PODOFILOX]	–	–	–	0.0125	–
COc1cc(O)c2c(=O)c(-c3ccc(O)cc3)coc2c1 [PRUNETIN]	20.2	–	–	–	–
Cc1ccc(C(=O)Nc2ccc(S(=O)(=O)O)c3cc(S(=O)(=O)O)cc(S(=O)(=O)O)c23)cc1NC(=O)c1cccc(NC(=O)Nc2cccc(C(=O)Nc3cc(C(=O)Nc4ccc(S(=O)(=O)O)c5cc(S(=O)(=O)O)cc(S(=O)(=O)O)c45)ccc3C)c2)c1 [SURAMIN]	0.19	–	–	–	–
C=CC(C)(C)c1cc(OC)c(OC)cc1-c1coc2cc(OC)cc(O)c2c1=O [TRIMETHYLFREMONTIN]	32.3	–	> 250	146	–
